Measurements: article PMC3068223 (Biochemistry, 2011)

Assays:
Format in all cases: biochemical
MOM-bound rat MAO B [1] = biological target: T1, MOM-bound rat MAO B (Rattus norvegicus, UniProt P19643); test: Protease treatment of yeast recombinant MOM-bound rat MAO B; details: protease:protein 1:5 (w/w), room temperature
T1 sequence (P19643 1-520): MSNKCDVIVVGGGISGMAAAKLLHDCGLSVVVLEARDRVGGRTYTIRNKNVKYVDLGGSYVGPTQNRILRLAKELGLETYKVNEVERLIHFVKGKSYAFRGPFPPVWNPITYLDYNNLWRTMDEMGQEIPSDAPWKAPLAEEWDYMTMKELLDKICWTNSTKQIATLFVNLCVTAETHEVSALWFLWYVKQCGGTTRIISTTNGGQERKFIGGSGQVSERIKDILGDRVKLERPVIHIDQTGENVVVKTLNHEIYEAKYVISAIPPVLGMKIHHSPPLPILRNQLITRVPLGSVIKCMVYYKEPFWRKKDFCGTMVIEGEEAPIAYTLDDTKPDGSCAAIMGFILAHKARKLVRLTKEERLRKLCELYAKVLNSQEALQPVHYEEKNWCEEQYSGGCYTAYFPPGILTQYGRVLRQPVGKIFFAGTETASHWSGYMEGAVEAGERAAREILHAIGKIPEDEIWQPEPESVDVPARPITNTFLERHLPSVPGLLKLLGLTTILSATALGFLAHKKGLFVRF
Procedure, shortened: (§1)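 Rat MAO A or MAO B was expressed in Pichia pastoris KM71. Outer membranes were isolated by osmotic shock, mild sonication and a 30–55% sucrose gradient. Membranes were incubated at room temperature with trypsin or β-chymotrypsin at a 1:5 (w/w) protease:protein ratio. Timed samples were quenched with 1 mM PMSF (final). Residual activity was measured spectrophotometrically as product formation at 25°C.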

MOM-bound rat MAO A [2] = biological target: T2, MOM-bound rat MAO A (Rattus norvegicus, UniProt P21396); test: Protease treatment of yeast recombinant MOM-bound rat MAO A; details: protease:protein 1:5 (w/w), room temperature
T2 sequence (P21396 1-526): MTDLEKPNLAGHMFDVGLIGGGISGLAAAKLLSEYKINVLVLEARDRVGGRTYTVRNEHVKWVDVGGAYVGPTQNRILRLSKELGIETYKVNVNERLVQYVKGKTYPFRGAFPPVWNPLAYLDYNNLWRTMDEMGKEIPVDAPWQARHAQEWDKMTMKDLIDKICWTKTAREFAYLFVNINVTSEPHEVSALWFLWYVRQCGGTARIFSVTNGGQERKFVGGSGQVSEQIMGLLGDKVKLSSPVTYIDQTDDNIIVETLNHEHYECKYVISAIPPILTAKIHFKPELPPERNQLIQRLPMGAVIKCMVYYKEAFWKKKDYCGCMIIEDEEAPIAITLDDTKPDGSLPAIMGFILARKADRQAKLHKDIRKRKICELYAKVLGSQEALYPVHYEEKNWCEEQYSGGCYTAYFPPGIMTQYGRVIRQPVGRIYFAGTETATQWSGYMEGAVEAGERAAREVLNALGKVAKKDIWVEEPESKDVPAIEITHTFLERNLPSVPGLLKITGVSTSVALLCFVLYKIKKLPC
Procedure, shortened: as §1

MAO A = biological target: T3, MAO A (Rattus norvegicus, UniProt P21396); test: Protease treatment of rat liver mitochondria, MAO A activity; details: protease:protein 1:5 (w/w), room temperature
T3 sequence (P21396 1-526): T2 sequence (P21396 1-526)
Procedure, shortened: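 Rat liver mitochondria were isolated from a perfused Sprague-Dawley rat liver and purified on 30% Percoll. They were incubated at room temperature with trypsin at a 1:5 (w/w) protease:protein ratio. Samples taken over time were quenched with 1 mM PMSF (final). MAO A activity was measured polarographically as O2 uptake with serotonin in 50 mM potassium phosphate, pH 7.5, at 25°C.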

rat MAO A = biological target: T4, rat MAO A (Rattus norvegicus, UniProt P21396); test: Inhibition of recombinant rat MAO A in P. pastoris mitochondria; details: intact yeast mitochondria
T4 sequence (P21396 1-526): T2 sequence (P21396 1-526)

MOM-bound rat MAO B [3] = biological target: T1, MOM-bound rat MAO B; test: Rate of inactivation of MOM-bound recombinant rat MAO B; details: apparent pseudo-first order, 1 mM inhibitor, room temperature
MOM-bound rat MAO A [4] = biological target: T2, MOM-bound rat MAO A; test: Rate of inactivation of MOM-bound recombinant rat MAO A; details: apparent pseudo-first order, 1 mM inhibitor, room temperature
Procedure, shortened: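 Outer-membrane-bound rat MAO A came from Pichia pastoris KM71 mitochondria, isolated by osmotic shock, sonication and sucrose gradient. Membranes were incubated with 1 mM test compound at room temperature, with an uninhibited control. Remaining activity over time was followed spectrophotometrically at 25°C. Apparent pseudo-first-order rate constants were obtained from exponential fits of activity decay.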

purified rat MAO A = biological target: T5, purified rat MAO A (Rattus norvegicus, UniProt P21396); test: Rate of inactivation of purified rat MAO A; details: apparent pseudo-first order, 1 mM inhibitor, room temperature
T5 sequence (P21396 1-526): T2 sequence (P21396 1-526)
Procedure, shortened: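 Recombinant rat MAO A was purified from Pichia pastoris KM71, with d-amphetamine removed before kinetics. The enzyme was incubated with 1 mM test compound at room temperature, with an uninhibited control. Activity loss over time was measured spectrophotometrically with kynuramine in 50 mM potassium phosphate, pH 7.5, 0.5% reduced Triton X-100, at 25°C. Pseudo-first-order rate constants came from exponential decay fits.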

rat MAO B = biological target: T6, rat MAO B (Rattus norvegicus, UniProt P19643); test: Inhibition of recombinant rat MAO B in P. pastoris mitochondria; details: intact yeast mitochondria
T6 sequence (P19643 1-520): T1 sequence (P19643 1-520)

purified rat MAO B = biological target: T7, purified rat MAO B (Rattus norvegicus, UniProt P19643); test: Rate of inactivation of purified rat MAO B; details: apparent pseudo-first order, 1 mM inhibitor, room temperature
T7 sequence (P19643 1-520): T1 sequence (P19643 1-520)

inactivation of yeast recombinant MOM-bound rat MAO B by protease (MOM-bound rat MAO B [1]) | inactivation of yeast recombinant MOM-bound rat MAO A by protease (MOM-bound rat MAO A [2]) | MAO A activity lost (MAO A) [%] | k (inactivation) MAO B (MOM) (MOM-bound rat MAO B [3]) | k (inactivation) MAO A (MOM) (MOM-bound rat MAO A [4]) [s⁻¹] | k (inactivation) MAO A (Purified) (purified rat MAO A) [s⁻¹] | k (inactivation) MAO B (Purified) (purified rat MAO B) | Molecule | inhibition of rat MAO A in intact mitochondria (rat MAO A) | inhibition of rat MAO B in intact mitochondria (rat MAO B)
no observable inactivation | sensitive to trypsin | > 90 |  |  |  |  | trypsin |  | 
 |  |  | too fast to measure | 44.8 ± 6.2 | 9.4 ± 1.1 | too fast to measure | C#CCN(C)Cc1ccccc1 [Pargyline, pargyline] | functions as an inhibitor with either enzyme | functions as an inhibitor with either enzyme
